Results from ChEMBL document CHEMBL3352599, “Radiosynthesis and biological evaluation of a novel enoyl-ACP reductase inhibitor for Staphylococcus aureus” (Eur J Med Chem, 2014).

Legend:
[1] = Drug uptake in healthy thigh of Swiss Webster thigh infected mouse model infected with methicillin-resistant Staphylococcus aureus BAA1762 at 3.7 MBq, iv after 15 mins; type: ADME, organism-based, Thigh muscle; details: in vivo, 0.25 h
How it was run: (§1)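 Neutropenic mice (ip cyclophosphamide) given 5×10^5 MRSA cells into the left thigh muscle. [11C]-label given into the lateral tail vein in ethanol/saline (1/3) under isoflurane, then mice recovered and moved freely. Killed by cervical dislocation; muscle from both thighs and blood collected, weighed and well-counted. Reported as %ID/g, mean ± SD, n=3.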

[2] = Drug uptake in healthy thigh of Swiss Webster thigh infected mouse model infected with methicillin-resistant Staphylococcus aureus BAA1762 at 3.7 MBq, iv after 30 mins; type: ADME, organism-based, Thigh muscle; details: in vivo, 0.5 h; how it was run: as §1
[3] = Drug uptake in healthy thigh of Swiss Webster thigh infected mouse model infected with methicillin-resistant Staphylococcus aureus BAA1762 at 3.7 MBq, iv after 45 mins; type: ADME, organism-based, Thigh muscle; details: in vivo, 0.75 h; how it was run: as §1
[4] = Drug uptake in healthy thigh of Swiss Webster thigh infected mouse model infected with methicillin-resistant Staphylococcus aureus BAA1762 at 3.7 MBq, iv after 60 mins; type: ADME, organism-based, Thigh muscle; details: in vivo, 1 h; how it was run: as §1
[5] = Drug uptake in infected thigh of Swiss Webster thigh infected mouse model infected with methicillin-resistant Staphylococcus aureus BAA1762 at 3.7 MBq, iv after 15 mins; type: ADME, organism-based, Thigh muscle; details: in vivo, 0.25 h; how it was run: as §1
[6] = Drug uptake in infected thigh of Swiss Webster thigh infected mouse model infected with methicillin-resistant Staphylococcus aureus BAA1762 at 3.7 MBq, iv after 30 mins; type: ADME, organism-based, Thigh muscle; details: in vivo, 0.5 h; how it was run: as §1
[7] = Drug uptake in infected thigh of Swiss Webster thigh infected mouse model infected with methicillin-resistant Staphylococcus aureus BAA1762 at 3.7 MBq, iv after 45 mins; type: ADME, organism-based, Thigh muscle; details: in vivo, 0.75 h; how it was run: as §1
[8] = Drug uptake in infected thigh of Swiss Webster thigh infected mouse model infected with methicillin-resistant Staphylococcus aureus BAA1762 at 3.7 MBq, iv after 60 mins; type: ADME, organism-based, Thigh muscle; details: in vivo, 1 h; how it was run: as §1
Blood [9] = assay: Drug uptake in blood of Swiss Webster thigh infected mouse model infected with methicillin-resistant Staphylococcus aureus BAA1762 at 3.7 MBq, iv after 15 mins; type: ADME, organism-based; details: in vivo, 0.25 h; how it was run: as §1
Blood [10] = assay: Drug uptake in blood of Swiss Webster thigh infected mouse model infected with methicillin-resistant Staphylococcus aureus BAA1762 at 3.7 MBq, iv after 30 mins; type: ADME, organism-based; details: in vivo, 0.5 h; how it was run: as §1
Blood [11] = assay: Drug uptake in blood of Swiss Webster thigh infected mouse model infected with methicillin-resistant Staphylococcus aureus BAA1762 at 3.7 MBq, iv after 45 mins; type: ADME, organism-based; details: in vivo, 0.75 h; how it was run: as §1
Blood [12] = assay: Drug uptake in blood of Swiss Webster thigh infected mouse model infected with methicillin-resistant Staphylococcus aureus BAA1762 at 3.7 MBq, iv after 60 mins; type: ADME, organism-based; details: in vivo, 1 h; how it was run: as §1
Spleen [13] = assay: Drug uptake in spleen of healthy Swiss Webster mouse at 3.7 MBq, iv after 20 mins; type: ADME, organism-based; details: in vivo
How it was run: (§2)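 Uninfected control mice. [11C]-label given into the lateral tail vein in ethanol/saline (1/3) under isoflurane, then mice recovered and moved freely. Killed by cervical dislocation; blood taken by cardiac puncture, spleen, lung, liver and kidney excised, weighed and well-counted. Reported as %ID/g, mean ± SD, n=3.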

Spleen [14] = assay: Drug uptake in spleen of healthy Swiss Webster mouse at 3.7 MBq, iv after 40 mins; type: ADME, organism-based; details: in vivo; how it was run: as §2
Spleen [15] = assay: Drug uptake in spleen of healthy Swiss Webster mouse at 3.7 MBq, iv after 60 mins; type: ADME, organism-based; details: in vivo, 1 h; how it was run: as §2
Lung [16] = assay: Drug uptake in lung of healthy Swiss Webster mouse at 3.7 MBq, iv after 20 mins; type: ADME, organism-based; details: in vivo; how it was run: as §2
Lung [17] = assay: Drug uptake in lung of healthy Swiss Webster mouse at 3.7 MBq, iv after 40 mins; type: ADME, organism-based; details: in vivo; how it was run: as §2
Lung [18] = assay: Drug uptake in lung of healthy Swiss Webster mouse at 3.7 MBq, iv after 60 mins; type: ADME, organism-based; details: in vivo, 1 h; how it was run: as §2
Liver [19] = assay: Drug uptake in liver of healthy Swiss Webster mouse at 3.7 MBq, iv after 20 mins; type: ADME, organism-based; details: in vivo; how it was run: as §2
Liver [20] = assay: Drug uptake in liver of healthy Swiss Webster mouse at 3.7 MBq, iv after 40 mins; type: ADME, organism-based; details: in vivo; how it was run: as §2
Liver [21] = assay: Drug uptake in liver of healthy Swiss Webster mouse at 3.7 MBq, iv after 60 mins; type: ADME, organism-based; details: in vivo, 1 h; how it was run: as §2
Kidney [22] = assay: Drug uptake in kidney of healthy Swiss Webster mouse at 3.7 MBq, iv after 20 mins; type: ADME, organism-based; details: in vivo; how it was run: as §2
Kidney [23] = assay: Drug uptake in kidney of healthy Swiss Webster mouse at 3.7 MBq, iv after 40 mins; type: ADME, organism-based; details: in vivo; how it was run: as §2
Kidney [24] = assay: Drug uptake in kidney of healthy Swiss Webster mouse at 3.7 MBq, iv after 60 mins; type: ADME, organism-based; details: in vivo, 1 h; how it was run: as §2
Blood [25] = assay: Drug uptake in blood of healthy Swiss Webster mouse at 3.7 MBq, iv after 20 mins; type: ADME, organism-based; details: in vivo; how it was run: as §2
Blood [26] = assay: Drug uptake in blood of healthy Swiss Webster mouse at 3.7 MBq, iv after 40 mins; type: ADME, organism-based; details: in vivo; how it was run: as §2
Blood [27] = assay: Drug uptake in blood of healthy Swiss Webster mouse at 3.7 MBq, iv after 60 mins; type: ADME, organism-based; details: in vivo, 1 h; how it was run: as §2
Spleen [28] = assay: Drug uptake in spleen of Swiss Webster systemic infected mouse model infected with methicillin-resistant Staphylococcus aureus BAA1762 at 3.7 MBq, iv after 20 mins; type: ADME, organism-based; details: in vivo
How it was run: (§3)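 Neutropenic mice (ip cyclophosphamide) infected ip with 2×10^7 MRSA cells. [11C]-label given into the lateral tail vein in ethanol/saline (1/3) under isoflurane, then mice recovered and moved freely. Killed by cervical dislocation; blood taken by cardiac puncture, organs excised, weighed and well-counted. Reported as %ID/g, mean ± SD, n=3.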

Spleen [29] = assay: Drug uptake in spleen of Swiss Webster systemic infected mouse model infected with methicillin-resistant Staphylococcus aureus BAA1762 at 3.7 MBq, iv after 40 mins; type: ADME, organism-based; details: in vivo; how it was run: as §3
Spleen [30] = assay: Drug uptake in spleen of Swiss Webster systemic infected mouse model infected with methicillin-resistant Staphylococcus aureus BAA1762 at 3.7 MBq, iv after 60 mins; type: ADME, organism-based; details: in vivo, 1 h; how it was run: as §3
Lung [31] = assay: Drug uptake in lung of Swiss Webster systemic infected mouse model infected with methicillin-resistant Staphylococcus aureus BAA1762 at 3.7 MBq, iv after 20 mins; type: ADME, organism-based; details: in vivo; how it was run: as §3
Lung [32] = assay: Drug uptake in lung of Swiss Webster systemic infected mouse model infected with methicillin-resistant Staphylococcus aureus BAA1762 at 3.7 MBq, iv after 40 mins; type: ADME, organism-based; details: in vivo; how it was run: as §3
Lung [33] = assay: Drug uptake in lung of Swiss Webster systemic infected mouse model infected with methicillin-resistant Staphylococcus aureus BAA1762 at 3.7 MBq, iv after 60 mins; type: ADME, organism-based; details: in vivo, 1 h; how it was run: as §3
Liver [34] = assay: Drug uptake in liver of Swiss Webster systemic infected mouse model infected with methicillin-resistant Staphylococcus aureus BAA1762 at 3.7 MBq, iv after 20 mins; type: ADME, organism-based; details: in vivo; how it was run: as §3
Liver [35] = assay: Drug uptake in liver of Swiss Webster systemic infected mouse model infected with methicillin-resistant Staphylococcus aureus BAA1762 at 3.7 MBq, iv after 40 mins; type: ADME, organism-based; details: in vivo; how it was run: as §3
Liver [36] = assay: Drug uptake in liver of Swiss Webster systemic infected mouse model infected with methicillin-resistant Staphylococcus aureus BAA1762 at 3.7 MBq, iv after 60 mins; type: ADME, organism-based; details: in vivo, 1 h; how it was run: as §3
Kidney [37] = assay: Drug uptake in kidney of Swiss Webster systemic infected mouse model infected with methicillin-resistant Staphylococcus aureus BAA1762 at 3.7 MBq, iv after 20 mins; type: ADME, organism-based; details: in vivo; how it was run: as §3
Kidney [38] = assay: Drug uptake in kidney of Swiss Webster systemic infected mouse model infected with methicillin-resistant Staphylococcus aureus BAA1762 at 3.7 MBq, iv after 40 mins; type: ADME, organism-based; details: in vivo; how it was run: as §3
Kidney [39] = assay: Drug uptake in kidney of Swiss Webster systemic infected mouse model infected with methicillin-resistant Staphylococcus aureus BAA1762 at 3.7 MBq, iv after 60 mins; type: ADME, organism-based; details: in vivo, 1 h; how it was run: as §3
Blood [40] = assay: Drug uptake in blood of Swiss Webster systemic infected mouse model infected with methicillin-resistant Staphylococcus aureus BAA1762 at 3.7 MBq, iv after 20 mins; type: ADME, organism-based; details: in vivo; how it was run: as §3
Blood [41] = assay: Drug uptake in blood of Swiss Webster systemic infected mouse model infected with methicillin-resistant Staphylococcus aureus BAA1762 at 3.7 MBq, iv after 40 mins; type: ADME, organism-based; details: in vivo; how it was run: as §3
Blood [42] = assay: Drug uptake in blood of Swiss Webster systemic infected mouse model infected with methicillin-resistant Staphylococcus aureus BAA1762 at 3.7 MBq, iv after 60 mins; type: ADME, organism-based; details: in vivo, 1 h; how it was run: as §3

Structure (SMILES): CCCCCCc1ccc(Oc2ccccc2[11C]#N)c(O)c1
- Drug uptake [1]: 0.98 %ID/cc
- Drug uptake [2]: 0.63 %ID/cc
- Drug uptake [3]: 0.42 %ID/cc
- Drug uptake [4]: 0.33 %ID/cc
- Drug uptake [5]: 0.89 %ID/cc
- Drug uptake [6]: 0.54 %ID/cc
- Drug uptake [7]: 0.38 %ID/cc
- Drug uptake [8]: 0.34 %ID/cc
- Drug uptake (Blood [9]): 0.72 %ID/cc
- Drug uptake (Blood [10]): 0.42 %ID/cc
- Drug uptake (Blood [11]): 0.28 %ID/cc
- Drug uptake (Blood [12]): 0.26 %ID/cc
- Drug uptake (Spleen [13]): 0.67 %ID/cc
- Drug uptake (Spleen [14]): 0.37 %ID/cc
- Drug uptake (Spleen [15]): 0.19 %ID/cc
- Drug uptake (Lung [16]): 3.19 %ID/cc
- Drug uptake (Lung [17]): 1.75 %ID/cc
- Drug uptake (Lung [18]): 1.32 %ID/cc
- Drug uptake (Liver [19]): 11.79 %ID/cc
- Drug uptake (Liver [20]): 9.69 %ID/cc
- Drug uptake (Liver [21]): 6.91 %ID/cc
- Drug uptake (Kidney [22]): 2.22 %ID/cc
- Drug uptake (Kidney [23]): 1.41 %ID/cc
- Drug uptake (Kidney [24]): 0.93 %ID/cc
- Drug uptake (Blood [25]): 0.64 %ID/cc
- Drug uptake (Blood [26]): 0.41 %ID/cc
- Drug uptake (Blood [27]): 0.34 %ID/cc
- Drug uptake (Spleen [28]): 0.71 %ID/cc
- Drug uptake (Spleen [29]): 0.3 %ID/cc
- Drug uptake (Spleen [30]): 0.31 %ID/cc
- Drug uptake (Lung [31]): 3.28 %ID/cc
- Drug uptake (Lung [32]): 1.78 %ID/cc
- Drug uptake (Lung [33]): 2.01 %ID/cc
- Drug uptake (Liver [34]): 11.18 %ID/cc
- Drug uptake (Liver [35]): 5.25 %ID/cc
- Drug uptake (Liver [36]): 7.31 %ID/cc
- Drug uptake (Kidney [37]): 2.41 %ID/cc
- Drug uptake (Kidney [38]): 1.15 %ID/cc
- Drug uptake (Kidney [39]): 1.13 %ID/cc
- Drug uptake (Blood [40]): 0.67 %ID/cc
- Drug uptake (Blood [41]): 0.38 %ID/cc
- Drug uptake (Blood [42]): 0.44 %ID/cc
